The values that follow come from paper PMC3579011 (Molecular cancer research : MCR, 2012).

Series [1] deals with DU145 cells. As to the kind of experiment: LDH release cytotoxicity assay, DU145. It is filed as cell-based. A general note: Release of lactate dehydrogenase indicates damage to the cell membrane.
Series [2] relates to DU145 cells. Put plainly: Uptake of fluorescein-CLT1 by fluorescence microscopy, DU145. Particulars: nocodazole 10 µM, 24 hours, versus DMSO. The format is cell-based, human. Put shortly: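 DU145 cells were grown on vitronectin-coated coverslips and exposed 24 h to fluorescein-conjugated peptide alone or with nocodazole, with DMSO as vehicle. Cells were fixed in 4% paraformaldehyde and stained with DAPI. Uptake was scored by fluorescence microscopy at ×40 as the percentage of peptide-positive cells per optical field.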

In series [3] the test system is bladder and prostate tumor cells. As to the kind of experiment: Internalization of fluorescein-CLT1 with fibronectin or fibrinogen. It is filed as cell-based, human. Particulars: FN or FG each 30 µg/ml. Put shortly: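 Cells were grown on vitronectin-coated coverslips and incubated 24 h with fluorescein-conjugated peptide in 2% serum with fibronectin or fibrinogen. They were then fixed in 4% paraformaldehyde and mounted in DAPI-containing medium. Internalization was scored by fluorescence microscopy at ×40 as the percentage of peptide-positive cells per optical field.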

For series [4], the system named is human bladder (J82, T24, UMUC3, TCCSUP), prostate (DU145), kidney (RCC4), breast (MDA-MB-231) and lung (A549) tumor cell lines. Put plainly: LDH release cytotoxicity assay, panel of tumor cell lines. The format is cell-based. Particulars: without CLT1.
Series [5] concerns DU145, UMUC3 and J82 cells. As to the kind of experiment: LDH release with autophagy inhibitor, DU145, UMUC3, J82. The format is cell-based, human. The settings on record: bafilomycin A1 40–400 nM added 1 hour prior to CLT1 (25 µg/ml) + FN, 24 hours. Summed up:
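DU145, UMUC3 and J82 cells at about 50% confluence received 40 to 400 nmol/L bafilomycin A1 plus test peptide with fibronectin for 24 h. Cell death was measured as LDH release using a cytotoxicity detection kit. Values were normalized to background death of control cells treated without peptide in the same medium.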

Series [6] deals with primary human bladder epithelial cells (HBEC). As to the kind of experiment: LDH release cytotoxicity assay, primary bladder epithelial cells. It is filed as cell-based. Particulars: CLT1 75 µg/ml, 24 hours. Summed up:
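Primary human bladder epithelial cells were kept in serum-free Prostalife basal medium with supplements at 37°C and 5% CO2, and treated at about 50% confluence. Peptide diluted in water was added for 24 h in 2% serum alone, or with fibronectin or fibrinogen. Cell death was read as LDH release, expressed as a percentage of maximal release from camptothecin plus 100 nmol/L staurosporine.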

In series [7] the test system is bladder tumor cells (J82, T24, UMUC3, TCCSUP). As to the kind of experiment: LDH release cytotoxicity assay, bladder tumor cells. It is filed as cell-based. The settings on record: CLT1 75 µg/ml, 24 hours; even in the presence of urine.
In series [8] the test system is 786-0 kidney cancer cells. Put plainly: CLT1-induced cell death, 786-0. It is filed as cell-based, human.
Series [9] relates to cathepsin D (lysosome leakage) in DU145, UMUC3 and J82 tumor cells. As to the kind of experiment: Cathepsin D in cytosolic fraction. The format is cell-based, human. The settings on record: CLT1 75 µg/ml, 24 hours. Put shortly:
(§1)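 Cells were lysed by subcellular protein fractionation to obtain the cytoplasmic fraction, or in 2× SDS sample buffer. Proteins were run on SDS-PAGE and transferred to PVDF, with 0.05% Ponceau S staining to check equal loading. Blots were blocked in 5% BSA and probed overnight at 4°C with anti-cathepsin D or anti-LC3B, then detected with peroxidase-conjugated anti-rabbit or anti-mouse IgG and enhanced chemiluminescence.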

Series [10] deals with LC3 in UMUC3 and J82 cells. Put plainly: LC3 conversion. It is filed as cell-based, human. The settings on record: CLT1 25 µg/ml, 2% serum + FN, 24 hours. Put shortly: as §1
The next series has as its system angiogenic endothelium. The settings on record: cited from earlier work.

Positions of bridges follow the written chain, without caps; N, C: chain ends. No end group written: not given here.

For the molecule `COC(=O)Nc1nc2ccc(C(=O)c3cccs3)cc2[nH]1` [nocodazole, reference compound], the “effect on CLT1 cytotoxicity (LDH release)” value in the series with DU145 cells [1] (nocodazole 10 µM, CLT1 75 µg/ml, 24 hours, versus DMSO) is “significantly reduced”. Moreover, the “effect on CLT1 uptake” value in the series on DU145 cells [2] was “inhibited”.
fibrinogen: in [3], the “effect on CLT1 uptake / internalization” value is given as “largely prevents”.
As for fibronectin, the “effect of protein alone on tumor cell fate” value in [4] is on record as “no effect”. In addition, the “fibronectin concentration at which CLT1 cytotoxicity occurred” value in the series with DU145 cells [1] (FN-depleted serum, CLT1 75 µg/ml, FN 3–100 µg/ml, within 24 hours, LDH release) was determined as 10 µg/mL. The “effect on CLT1 uptake / internalization” value in [3] is given as “supports”.
As for `CO/C1=C\C(C)=C\[C@@H](C)[C@@H](O)[C@@H](C)C/C(C)=C/C=C/[C@H](OC)[C@@H]([C@@H](C)[C@@H](O)[C@H](C)[C@@]2(O)C[C@@H](O)[C@H](C)[C@@H](C(C)C)O2)OC1=O` [bafilomycin A1, Bafilomycin A1], the “effect on CLT1 cytotoxicity (LDH release)” value in series [5] is on record as “significantly reduced”.
Consider “CGLIIQKNEC (disulfide 1-10 (inferred)) [CLT1]”, for which, in the series with DU145 cells [1] (CLT1 7.5–150 µg/ml, 2% serum + 30 µg/ml fibronectin, 24 hours, LDH release), the “CLT1 concentration at which cytotoxicity reached a plateau” value was 75 µg/mL. The “cell death in the absence of plasma fibronectin” value with DU145 cells [1] (prostate tumor cells, FN-depleted serum) is recorded as “minimal cell death”. In series [6], the “cytotoxic activity in primary bladder epithelial cells” value was “largely inactive”. Moreover, the “cell death of bladder cancer cells” value in [7] was “extensive cell death”. Also, in series [8], the “sensitivity to CLT1-induced cell death” value was “largely resistant”. Moreover, the “cathepsin D in cytoplasmic fraction (indicator for lysosome leakage)” value in series [9] is “increased concentrations”. Further, the “LC3 conversion (autophagy marker)” value in series [10] is given as “causes LC3 conversion”. Also, the “anti-angiogenic activity in vivo” value with angiogenic endothelium was “strong anti-angiogenic activity”.
